This passage reports cytotoxicity results from ChEMBL document CHEMBL4513216, “Probing the Open Global Health Chemical Diversity Library for Multistage-Active Starting Points for Next-Generation Antimalarials” (ACS Infect Dis, 2020).

The data set in a line: Toxicity liver stage against HepG2, at 10uM. It counts as cell-based. Further details: test concentration 10 uM, cell line HepG2-A16-CD81EGFP. To be noted: human, HepG2-A16-CD81EGFP cells; read-out: INHIBITION
In a few lines: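 Uninfected HepG2-A16-CD81EGFP cells, 3 × 10^3 per well, 1536-well, plated on prespotted compound at 10 μM final, parasite-free screening media added to match infected plates; puromycin 10 μM positive, DMSO 0.5% negative; run in parallel with 48 h PbLuc assay at 37 °C, 5% CO2; viability by CellTiter-Glo luminescence, normalized to controls.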
In the case of `O=C(NCCN1CCCCC1)C(c1ccccc1)N1CCCC1` (configuration not stated), the cytotoxicity at 10 µM was -1.46%.
Then `CC(C)n1ccc2cc(C(=O)Nc3nc[nH]n3)ccc21`, with 4.06%; and `COCC(C)NC(=O)c1nnn(-c2ccc(OC)cc2)n1` (configuration not stated), with 1.87%.
As to `CCC(CC)NC(=O)c1ccc2c(c1)C(c1nc[nH]n1)CN2S(C)(=O)=O` (configuration not stated), the cytotoxicity at 10 µM was -138%.
The same measure for `COC1COC2(CCN(C(=O)c3cnc(C)cn3)CC2)C1` (configuration not stated): 4.29%; for `COCC1c2nnn(CC3CC3)c2CCN1C(=O)C1CCOCC1` (configuration not stated): -136%.
The same measure for `COCC(=O)N1CCC2(COCc3cnc(-c4ccccc4)nc32)C1` (configuration not stated): 2.65%; for `CCCNC(=O)c1nc2c(o1)CN(C(=O)CN(C)C)C2`: 0.0773%.
Then `O=C(O)c1nnn(-c2ccc(OC(F)(F)F)cc2)c1-c1ccncc1`, with -5.85%.
Consider `Cc1cc(C(F)(F)F)nn1CC(C)C(=O)Nc1ccccn1` (configuration not stated), for which the cytotoxicity at 10 µM is 9.84%.
The same measure for `CCn1nc(C)c2c1cnn2CCNS(=O)(=O)c1ccccc1`: 6.28%; for `CS(=O)(=O)c1cn[nH]c1C1CCCCN1C(=O)c1cnccn1` (configuration not stated): -2.13%.
The same measure for `CN(C)CC(=O)N1C[C@@H]2CC[C@H](Oc3ccccc3)[C@@H]2C1`: -26.4%; for `Cc1ncc(CN2CCCC(c3nc4ccccc4n3C(C)C)C2)s1` (configuration not stated): -24.9%; for `O=C(Cc1ccccn1)N1CCC(O)(Cn2ccc3ccncc32)CC1`: -5.24%.
The same measure for `Cc1cc(-c2cnc(NC3CC3)nc2-c2ccco2)on1`: -23.2%.
As for `Cc1cc(C)nc(Nc2cccc(C3CCCN(C(C)C)C3)n2)n1` (configuration not stated), the cytotoxicity at 10 µM is -19.4%.
The same measure for `O=C(CSc1nnc(N2CCOCC2)s1)NCc1cccs1`: 1.66%; for `O=C(NC1CCCCC1)c1c(F)cccc1F`: 3.32%; for `Cc1nc(CNC(=O)NCC2(C)CCCc3ccccc32)no1` (configuration not stated): -3.05%.
Then `CSc1cc2c(cc1NC(=O)N(C)Cc1cnn(C)c1)OCCO2`, with 5.25%; and `CN1CCN(C2CCN(Cc3noc(C(C)(C)C)n3)CC2)C1=O`, with 17.1%.
As for `CCC1COCCN1C(=O)CNC(=O)c1ccoc1C` (configuration not stated), the cytotoxicity at 10 µM was -7.51%.
Consider `COCCCn1ccc(NC2CCSCC2)n1`, for which the cytotoxicity at 10 µM was found to be 3.04%.
Then `Cc1nnc(NCc2ccc(N3CCC(CO)CC3)cc2)c(C#N)c1C`, with -2.83%.
Then `O=C(CN1CCS(=O)(=O)CC1)NC1CCOc2ccccc21` (configuration not stated), with 5.44%; and `O=C(CCn1ccc2ccccc21)N1CCC(Nc2cccnc2)CC1`, with 9.08%; and `Cn1c(C2CC2)nc2cc(NC(=O)C3CC=CC3)ccc21`, with 2.8%.
Then `Cc1csc(CCCNC(=O)NC2CC(=O)N(C(C)(C)C)C2)n1` (configuration not stated), with -8.88%; and `CC(NC(=O)c1cc(-c2cccc(Cl)c2)no1)C(=O)N(C)C` (configuration not stated), with -2.16%.
Consider `COc1cc(C(=O)N2CCC(Nc3cccnc3)CC2)ccc1C`, for which the cytotoxicity at 10 µM was -134%.
Consider `Cc1nc(CNC(=O)NCc2ccc(OCC3CC3)nc2)cs1`, for which the cytotoxicity at 10 µM amounted to 5.07%.
The same measure for `COCCN1C(=O)CC(N2CCN(c3ccccc3)CC2)C1=O` (configuration not stated): 1.22%.
Turning to `Cc1nn(C)c(C)c1CC(=O)N1CCCC1Cn1cccn1` (configuration not stated), the cytotoxicity at 10 µM was -14.8%.
Take `Cc1nn(C(C)C)c(C)c1S(=O)(=O)Nc1ccc(C(=O)O)c(Cl)c1`: the cytotoxicity at 10 µM was -9.5%.
The same measure for `NC(=O)C1CN(c2ccc3c(Cl)ccnc3c2F)CCO1` (configuration not stated): 3.06%; for `CC(C)(C)C(=O)NCCCn1cncn1`: -9.46%; for `N#Cc1ccc(NCCc2n[nH]c(=O)[nH]2)cc1Cl`: 26.5%.
The same measure for `Cc1cc(=O)n(C)cc1NC(=O)Cc1cccc(Cl)c1`: -12.8%.
The same measure for `Cc1noc(C)c1CSCc1nc(N)c2ccccc2n1`: 5.15%.
Regarding `COCC(=O)NC(c1ccc(Cl)cc1)C(F)(F)F` (configuration not stated), the cytotoxicity at 10 µM was 6.76%.
Then `CS(=O)(=O)CCCN(CCc1cccc(F)c1)C1CC1`, with -18.3%; and `Cc1ccc(CN(C)c2cc(N3CCCC3CO)ncn2)s1` (configuration not stated), with 5.6%.
The same measure for `CC(C)(C)NS(=O)(=O)c1cc(NC(=O)C2CC2)ccc1F`: -10.6%; for `O=C(NCc1ccoc1)NC1CCCN(c2ncccn2)C1` (configuration not stated): -1.27%.
The same measure for `Cc1nc(C)n(C2CCCN(C(=O)Cc3cccnc3)C2)n1` (configuration not stated): -2.15%; for `CS(=O)(=O)N[C@@H]1CCN(Cc2cccs2)[C@H]1Cc1cccnc1`: -78.5%.
On to `Cc1cc(C)n(CC(C)NC(=O)C2(c3ccccc3F)CC2)n1` (configuration not stated), for which the cytotoxicity at 10 µM is -0.844%.
The same measure for `O=C(c1cccnc1-c1ccc2c(c1)OCCO2)N1CCCC1`: 3.82%; for `COc1cccc2c1OCC(C(=O)N1CCN(CCS(C)(=O)=O)CC1)C2` (configuration not stated): 1.28%; for `Cc1noc(C)c1C(=O)N1CCC2(CC1)c1nc[nH]c1CCN2C`: 7.9%.
The same measure for `Cc1nc(C2CCCNC2)cc(N(Cc2c(C)nn(C)c2C)C2CC2)n1` (configuration not stated): -7.23%; for `CC(C)Cn1cncc1-c1nc2c([nH]1)CCCNC2=O`: 15%.
Then `CC1CCN(CC(=O)N(C)CCc2noc(C3CC3)n2)C1=O` (configuration not stated), with -133%; and `Fc1cc(Cl)cnc1N1CCCC(c2nccn2Cc2ccccn2)C1` (configuration not stated), with -3.54%; and `O[C@H]1[C@H](n2cc(-c3cncnc3)nn2)c2ccccc2C12CCNCC2`, with -1.39%.
With `O=c1[nH]nc(C2CC2)n1-c1cccc(Cl)c1`, the cytotoxicity at 10 µM was -3.11%.
The same measure for `CSc1nccc(N2CCC3(CCCN(CC4CC4)C3)C2)n1` (configuration not stated): -10.1%; for `CN1C(=O)C2(CCN(c3nccc4occc34)CC2)c2ccccc21`: 1.16%.
Then `CCN(Cc1cnn(C)c1)C[C@H]1CC[C@@H](Cc2ccc(OC)nc2)O1`, with 1.94%.
The same measure for `CCCn1ncnc1C(C)NC(=O)CC1CCN(C(C)C)CC1` (configuration not stated): -150%; for `CC(C)=CCN1CCC(c2nccn2Cc2cscn2)CC1`: -13%; for `CNC(=O)c1ccc(OC2CCN(S(C)(=O)=O)CC2)c(Cl)c1`: 1.49%.
As for `CCN(Cc1ccc2c(c1)OCO2)S(=O)(=O)N(C)C`, the cytotoxicity at 10 µM was -2.97%.
Then `Cc1cccc(C(=O)N2CCCCC2c2nc(C)cs2)n1` (configuration not stated), with -7.26%; and `O=C(NCC1CCCO1)N1CCN(Cc2ccc3c(c2)CCO3)CC1` (configuration not stated), with -5.91%; and `O=C(c1nn(-c2ccccc2F)cc1O)N1CCCSCC1`, with -0.0414%.
The same measure for `CCc1ccc(C(=O)N2CCN(CC(O)CC)CC2)o1` (configuration not stated): -17.6%.
Then `COc1c(C)cnc(CN2CCOC(Cn3nc(C)cc3C)C2)c1C` (configuration not stated), with 3.66%; and `Cc1nn(C)c(N2CCOCC2)c1CNC1CCN(C2CC2)CC1`, with -3.96%.
For the molecule `Fc1ccc(-c2cnc(CN3CCOC(Cn4cccn4)C3)o2)cc1` (configuration not stated), the cytotoxicity at 10 µM was -12.1%.
Then `Cc1nc(C2CCCN(C(=O)c3cc(C(C)(C)C)on3)C2)no1` (configuration not stated), with -11.9%; and `CC(=O)Nc1nc(C(=O)NCc2ccc(N3CCOC(C)C3)nc2)cs1` (configuration not stated), with 0.109%; and `CN(Cc1nnc2n1CCC2)C(=O)CCc1ccc2c(c1)OCO2`, with -14%.
Turning to `O=C(NCc1nncn1-c1ccccc1)C1CC1`, the cytotoxicity at 10 µM was -13.1%.
The same measure for `CC(C)c1nc(C2CCCN2C(=O)CCn2cncn2)no1` (configuration not stated): -2.38%; for `Cc1ccc(C)c(S(=O)(=O)CCNC2CCc3ncnn3C2)c1` (configuration not stated): -30.6%; for `CC(NCc1nnc2n1CCCC2)C(=O)N1CCc2sccc2C1` (configuration not stated): -26.2%.
Then `Cc1nc(CN2CCN(C(C)c3nc(C4CC4)no3)CC2)no1` (configuration not stated), with -6.34%.
The same measure for `CC(C)(CNC(=O)NCCc1ccn(-c2ccccc2)n1)C(N)=O`: -16.8%; for `CN(C)c1cc(CNC(=O)c2cc(Cl)ccn2)ccn1`: -15%; for `Cc1nc(CN2CCCC(N(C)Cc3nnc(C4CC4)o3)C2)no1` (configuration not stated): -24.2%.
As for `CCOc1ccccc1CSCCn1nc2ccccn2c1=O`, the cytotoxicity at 10 µM was determined as 1.88%.
Then `CCc1nc(CN2CCCN(C(=O)C3CCOC3)CC2)cs1` (configuration not stated), with 3.09%; and `COc1ccc(-c2nc(CNCCn3cccn3)cs2)cc1`, with -1.17%.
For `COc1cccc(CN(C)Cc2nc3c(cnn3C)c(=O)[nH]2)c1OC`, the cytotoxicity at 10 µM is -4.28%.
For `CCOCC(O)CN1CCN(C(=O)C2CC2)CC1` (configuration not stated), the cytotoxicity at 10 µM is -7.2%.
The same measure for `CC(C)C[C@H](N)c1nnc(SCC(N)=O)o1`: 4.95%; for `Cc1ccc(CN2C[C@H](N3CCOCC3)[C@@H]3OCCC[C@@H]32)o1`: -125%; for `C[C@H]1CN(C)C[C@@]12COCCN(C(=O)Cc1ccccc1)C2`: 3.65%.
Then `Fc1cnc(N2CC[C@@H]3O[C@H](COCc4ccccn4)CC[C@@H]32)nc1`, with 2.9%.
As to `O=C1[C@H]2CN(Cc3ccco3)C[C@H]2CN1c1cncnc1`, the cytotoxicity at 10 µM was -3.64%.
Then `Cc1n[nH]cc1CNCC1(c2ccc3c(c2)OCO3)CCOCC1`, with 7.73%; and `COCC(=O)NC[C@]12COC[C@H]1CN(c1ncc(F)cn1)C2`, with -143%; and `CC1CCN(c2nc3cn(-c4ccccc4)c(=O)c-3c[nH]2)CC1`, with -12.6%.
The same measure for `Cc1nc(C)c(CC(=O)N2C[C@H]3CC[C@@H](C2)N(CC2CC2)C3)s1`: -1.59%.
Then `O=c1c2c[nH]c(N3CCOCC3)nc-2cn1-c1ccc2c(c1)OCO2`, with -13.1%.
